# Screens (PubChem BioAssay)
# Cl transport mod = KCC2 cotransporter modulators, thallium flux, primary screen, cell-based, HEK293 KCC2, FluoZin-2 fluorescence, MLSMR; B-score of Tl+ flux slope (higher = more flux/activation; lower = inhibition) at 10 µM; KCC2 cells, thallium flux FluoZin-2 fluorescence; 2.2% of 190,000 active;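 active = thallium flux slope and its plate-corrected score both differing from the plate sample mean at a set confidence after two filtering rounds, in either direction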;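 also: slope of fluorescence scaled to starting intensity during 10 to 20 s after thallium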
# Yeast growth inh = growth inhibitors of yeast BB579 in restrictive medium, primary screen, yeast lifespan-shortening project, S. cerevisiae; OD615, 48 h; inhibition, % at 10 µM; 0.51% of 140,000 active;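 active = inhibition above a set limit, 3 SD over the mean compound inhibition, cut at about 44% in these data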
#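 test system = yeast BB579 (DeaD) | buffer or medium = restrictive CSMM-D medium | doses = single compound dose of 10 µM, 0.25% DMSO final | times = 4 h preincubation and 48 h exposure at 30 °C | technique = culture absorbance at 615 nm | benchmarks = amphotericin B 10 µg/mL, positive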
# WT yeast gro inh = growth inhibition of WT strain, primary screen, mitochondrial fusion inhibitor project, WT and mutant strains, chemical genetic; mitochondrial fusion phenotypic screen; inhibition, % at 10 µM; 2.1% of 190,000 active; AID 1362, 2008; in the data active = inhibition above about 58%; tested in S. cerevisiae
# Yeast lifespan up = compounds extending yeast replicative lifespan, primary screen, S. cerevisiae, OD615. S. cerevisiae growth with nicotinamide; deaD strain in restrictive glucose medium. inhibition of the nicotinamide effect, % at 10 µM. 0.68% of 130,000 active. AID 775, 2007;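 active = inhibition above a set limit, placed 3 SD over the median of all compounds, cut at about 26% in these data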;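 also: 0% = nicotinamide-treated wells and 100% = cells grown without nicotinamide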
#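 assay system = DeaD-strain S. cerevisiae | measured by = absorbance at 615 nm | probe or stimulus = nicotinamide 1.5 mM | buffer or medium = CSMM-D glucose medium, restrictive | times = 48 h at 30 °C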
# RAM inhibit = inhibitors of the yeast RAM network, primary screen, dse1pr::URA3 reporter, 5-FOA selection; inhibition, % at 50 µM; 1.8% of 190,000 active; S. cerevisiae dse1pr::URA3 reporter, 5-FOA growth OD615, 2 d; analog-sensitive cbk1-as2 kinase mutant strain;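 active = inhibition above a set limit, 3 SD over mean compound inhibition, cut at about 8.4% in these data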;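 also: 0% = DMSO-only wells with no growth and 100% = 10 µM 1-NA-PP1 full growth; inhibition rescues growth on 5-FOA so higher OD means more RAM inhibition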
# An asterisk follows results filed as active; . = no result shown. Most compounds without a hit are left out; they make up all but 5.5% or so of the library.
SMILES,Cl transport mod,Yeast growth inh,WT yeast gro inh,Yeast lifespan up,RAM inhibit
CC1CC2(CCCCC2)Nc2ccc3ccccc3c21 (configuration not stated),0.782,-24.2,44.5,.,3.5
COc1ccccc1N=C(C)C1=C(O)CC(c2ccccc2)CC1=O (configuration not stated),-2.53,.,2.5,.,-0.9
CCN(CC)S(=O)(=O)c1cc(NS(=O)(=O)c2cc(Cl)ccc2Cl)ccc1C,-0.985,-38.4,-6.3,19.5,11.1*
Brc1ccccc1OCCOc1cccc2cccnc12,0.312,-40.9,12.7,-0.9,1.0
CCCCC(C)(O)C/C=C/[C@H]1[C@H](O)CC(=O)[C@@H]1CCCCCCC(=O)OC (some centres not stated),-2.35,-38.8,-9.7,31.6*,0.6
COc1ccc(OC)c(-c2csc(NC(=O)Cc3cccs3)n2)c1,-0.0688,.,24.1,.,8.6*
CC1Cc2nc(SCC(=O)Nc3nc4ccccc4s3)n(C)c(=O)c2S1 (configuration not stated),.,-35.9,4.5,-10.8,3.4
COc1cccc(CN2CCNC(=O)C2CC(=O)N2CCCCO2)c1OC (configuration not stated),-0.0433,.,-9.4,.,0.3
NC(=O)c1ccc(NC(=O)COC(=O)c2cccc(Oc3ccccc3)c2)cc1,-0.405,-34.1,-2.0,3.6,2.0
Cc1ccc(NC(=O)N2N=C(c3ccc(F)cc3)CC2c2ccc(F)cc2)cc1 (configuration not stated),-2.04,-42.4,77.4*,1.8,3.4
CCOc1ccc(NC(=S)NC(=O)c2c(Br)cnn2C)c([N+](=O)[O-])c1,1.98,-18.5,36.3,-5.9,2.2
O=C(CCSc1ccc(Cl)cc1)NC12CC3CC(CC(C3)C1)C2,-0.57,-44.1,82.7*,24.9,3.1
COc1ccc(-n2ncc3c(=O)n(Cc4c(F)cccc4Cl)cnc32)cc1,-0.167,.,-9.5,.,0.9
COc1ccc2c(c1OC)C(=O)OC2Nc1ncccc1C (configuration not stated),-0.0897,-11.5,-5.1,6.5,-0.3
Cc1cccc(C)c1OCC(=O)N(Cc1ccc(N(C)C)cc1)C1CCS(=O)(=O)C1 (configuration not stated),0.639,.,.,.,.
COc1nccnc1NS(=O)(=O)c1ccc(NC(=S)NC(=O)/C=C/c2ccccc2)cc1,1.11,-53.9,-3.9,1.9,4.6
c1cnc2c(c1)ccc1cccnc12,0.103,99.4*,35.0,-9.5,0.3
S=c1[nH]nc(COc2ccccc2)n1/N=C/C(Cl)=C/c1ccccc1,2.39,-33.5,73.2*,-7.9,4.5
Cc1ccc(S(=O)(=O)N[C@H](C(=O)OCC(=O)N2N=C(c3ccc(Cl)cc3)CC2c2ccco2)C(C)C)cc1 (some centres not stated),0.00227,-22.6,28.4,-2.7,3.3
CC(=O)N1c2ccc3ccccc3c2C(C)CC12CCCCC2 (configuration not stated),0.248,-33.9,87.3*,20.0,10.2*
O=C(ONC1=NCCCCC1)c1ccc(Cl)cc1,1.17,97.9*,7.8,-20.2,-1.4
CC(=O)COc1cc(C)cc2oc(=O)c(C)c(C)c12,-0.342,-12.3,66.4*,-20.2,2.1
O=C(C1=C[C@@H](c2csc3ccccc23)C[C@@H](OCc2ccc(CO)cc2)O1)N1CCN(Cc2ccccc2)CC1,0.434,.,93.8*,.,1.3
COc1ccc(-c2nc(N)nc(C)c2Oc2ccccc2Br)c(O)c1,-1.02,-3.3,82.6*,-7.0,0.5
Cc1cccc(N=Cc2c(O)cc(C)oc2=O)c1,0.153,.,-0.6,.,0.5
SMILES,Cl transport mod,Yeast growth inh,WT yeast gro inh,Yeast lifespan up,RAM inhibit
CC(CCc1ccccc1)NC(=O)N1CCOCC1 (configuration not stated),1.21,4.8,-18.3,3.9,-0.4
Cc1ccc(/C(C#N)=C\c2cn(C)c3ccccc23)cc1,.,-60.1,52.8,-4.0,8.9*
COc1cc(C2NC(=S)NC(C)=C2C(=O)Nc2cc(C)cc(C)c2)ccc1O (configuration not stated),-0.529,.,.,.,.
Oc1c(C(Nc2ccccn2)c2cccnc2)cc(Cl)c2cccnc12 (configuration not stated),-0.969,-7.6,-25.0,27.6*,1.3
CCOc1ccc(NC(=S)N(CCc2c(C)[nH]c3ccc(C)cc23)Cc2ccco2)cc1,0.51,12.0,67.0*,-1.4,3.3
O=C(COC(=O)c1ccccn1)Nc1cccc(Cl)c1Cl,.,-21.9,96.9*,-17.1,1.8
Cc1cc(C)cc(NC(=S)N(Cc2ccc(Cl)cc2)Cc2ccc(C(=O)O)cc2)c1,-0.387,.,11.6,.,3.4
Clc1ccc(-c2nnc3sc(-c4ccc(Br)o4)nn23)c(Cl)c1,-0.51,-30.6,-12.0,-9.9,2.5
COc1ccc(-c2csc(Nc3ncccc3C)n2)cc1,-0.404,-0.5,75.7*,.,0.5
COc1cccc(/C=C/C(=O)OCC(=O)Nc2ccc(N3CCOCC3)cc2)c1OC,0.211,.,-0.5,.,4.9
Cc1ccc(S(=O)(=O)N2CCCCC2)cc1NC(=O)c1ccccn1,0.00806,.,.,.,.
Cc1cccc(C(=O)N/C(=C\c2ccc(C)o2)C(=O)O)c1,-0.368,.,.,.,.
CCOC(=O)C1=C(O)/C(=C/c2ccc(OCC(=O)O)c(OCC)c2)SC1=Nc1ccc(OC)cc1,-0.425,-33.6,-2.8,6.2,9.4*
Cc1ccc(C(=O)NCCc2ccc(S(N)(=O)=O)cc2)cc1[N+](=O)[O-],-0.0883,.,4.5,.,2.5
O=C(NCCc1ccccc1)c1ccc(-c2ccccc2Cl)o1,-1.8,-41.4,38.9,-3.3,8.6*
COC(=O)/C=C1/SC(=NC(=O)c2ccccc2)NC1=O,0.65,18.8,-6.6,28.1*,-1.0
Cc1cc(OCCCCn2ccnc2)cc(C)c1Cl,0.727,.,76.2*,.,1.0
CNC(=S)Nc1ccc(C)cc1,0.133,-18.7,-2.1,-0.7,0.0
CCN1CCN(c2ccc(NC(=O)c3ccc4c(c3)OCO4)cc2)CC1,-0.346,-16.9,64.0*,-6.1,-0.4
FC(F)(F)c1cnc(N2CCC(=NOCc3ccc(Cl)cc3)CC2)c(Cl)c1,.,-15.0,63.2*,-11.8,-0.3
CC1CN(c2oc(Cc3cccc4ccccc34)nc2C#N)CC(C)O1 (configuration not stated),.,-4.1,60.5*,-13.2,9.9*
O=C(NC(=S)N1CCN(c2ccc(F)cc2)CC1)C12CC3CC(CC(C3)C1)C2,3.11,-32.6,18.6,-5.0,2.6
COc1ccc(C(=O)Nc2ccc(OCc3ccccc3)cc2)cc1[N+](=O)[O-],0.434,8.9,-2.5,60.3*,0.5
Cc1ccc(CNC(=O)C(Cc2ccccc2)NS(=O)(=O)c2ccc(Br)s2)cc1 (configuration not stated),-0.119,-37.4,81.0*,9.3,2.2
COc1ccc(C(=O)Nc2ccc(NC(=O)c3cccs3)cc2)cc1[N+](=O)[O-],0.159,-38.9,-16.0,2.2,2.3
SMILES,Cl transport mod,Yeast growth inh,WT yeast gro inh,Yeast lifespan up,RAM inhibit
c1ccc2c(c1)C(=Nn1cnnc1)c1ccccc1-2,-0.697,54.2*,14.0,-19.1,1.4
Clc1ccc(Nc2ncnc3ccc(Br)cc23)cc1,.,-20.9,60.6*,0.2,1.6
COc1ccc(NC(=S)N(CCc2c(C)[nH]c3ccc(C)cc23)Cc2ccco2)cc1,0.083,-6.2,68.7*,13.4,2.0
Cn1c(=O)n(CCc2ccccc2)c(=O)c2c1nc1n2CCCN1Cc1ccccc1,0.0338,-9.4,13.1,-11.6,2.4
O=C1c2ccccc2C(Nc2ccc3c(c2)OCCO3)N1c1ccc(Cl)cn1 (configuration not stated),0.0251,-36.2,21.5,2.7,1.5
N#CC1=C(N)C2=CCCC[C@H]2[C@H](c2ccc(Br)cc2)C1(C#N)C#N,-0.888,-14.2,67.6*,0.2,2.4
